# Source: ChEMBL document CHEMBL4028811, “Discovery of 2-substituted 1H-benzo[d]immidazole-4-carboxamide derivatives as novel poly(ADP-ribose)polymerase-1 inhibitors with in vivo anti-tumor activity” (Eur J Med Chem, 2017)
# pIC50: −log10 of the molar value.
# Assays:
# [1] = target: T1, Poly [ADP-ribose] polymerase 1 (Homo sapiens, UniProt P09874); experiment: Inhibition of recombinant human PARP1 expressed in Escherichia coli BL21(DE3) using histone as substrate measured after 1 hr in presence of biotinylated NAD+ by ELISA
# [2] = target: T1, Poly [ADP-ribose] polymerase 1; experiment: Inhibition of PARP1 in human MX1 cells assessed as potentiation of temozolomide-induced cytotoxicity at 10 uM after 72 hrs by MTT assay relative to temozolomide alone; format: cell-based
# Method in brief: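 MX-1 cells seeded at 2000/well and exposed for 72 h to TMZ (0–0.5 mmol/L) with or without PARP inhibitor fixed at 10 μmol/L. Survival read by MTT. PF50 = IC50 of TMZ alone / IC50 of TMZ + inhibitor.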
# Homo sapiens = organism: Homo sapiens; experiment: Selectivity ratio of IC50 for recombinant human PARP2 to IC50 for recombinant human PARP1
# Method in brief: (§1)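 Human recombinant PARP2 (and PARP1) expressed and purified, inhibition measured by ELISA, with AZD2281 as positive control. IC50 from concentration–response fitting.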
# [3] = target: Poly [ADP-ribose] polymerase 2 (Homo sapiens, UniProt Q9UGN5); experiment: Inhibition of recombinant human PARP2 expressed in Escherichia coli BL21(DE3) using histone as substrate measured after 1 hr in presence of biotinylated NAD+ by ELISA; method in brief: as §1
# [4] = target: T1, Poly [ADP-ribose] polymerase 1; experiment: Inhibition of recombinant human PARP1 expressed in Escherichia coli BL21(DE3) using sheared DNA as substrate measured after 1 hr in presence of NAD+
# MX1 [5] = experiment: Anti-tumor activity against human MX1 cells xenografted in BALB/c mouse assessed as tumor weight at 50 mg/kg, po administered once daily via gavage for 5 days measured after 11 days (reference value: 4.09 +/- 0.64 g); format: functional
# Method in brief: (§2)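 Female athymic BALB/c nude mice, 8–10 weeks old, implanted s.c. with 1×10^6 MX-1 cells in 0.1 mL PBS. Day 6: grouped at 6/group, tumors 100–300 mm³. Oral gavage once daily. TMZ 50 mg/kg/day for 5 days; single-agent test compound 50 mg/kg/day for 10 days; combinations both orally for 5 days. Body weight and tumor volume measured twice weekly; euthanized day 11.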
# MX1 [6] = experiment: Anti-tumor activity against human MX1 cells xenografted in BALB/c mouse assessed as tumor growth inhibition at 50 mg/kg, po administered once daily via gavage for 5 days measured after 11 days relative to control; format: functional; method in brief: as §2
# Mus musculus = experiment: Toxicity in BALB/c mouse assessed as change in body weight at 50 mg/kg, po administered once daily via gavage for 5 days measured twice every week up to 11 days (reference value: 5.32 g); format: organism-based; details: in vivo; method in brief: as §2
# T1 sequence (P09874 whole entry): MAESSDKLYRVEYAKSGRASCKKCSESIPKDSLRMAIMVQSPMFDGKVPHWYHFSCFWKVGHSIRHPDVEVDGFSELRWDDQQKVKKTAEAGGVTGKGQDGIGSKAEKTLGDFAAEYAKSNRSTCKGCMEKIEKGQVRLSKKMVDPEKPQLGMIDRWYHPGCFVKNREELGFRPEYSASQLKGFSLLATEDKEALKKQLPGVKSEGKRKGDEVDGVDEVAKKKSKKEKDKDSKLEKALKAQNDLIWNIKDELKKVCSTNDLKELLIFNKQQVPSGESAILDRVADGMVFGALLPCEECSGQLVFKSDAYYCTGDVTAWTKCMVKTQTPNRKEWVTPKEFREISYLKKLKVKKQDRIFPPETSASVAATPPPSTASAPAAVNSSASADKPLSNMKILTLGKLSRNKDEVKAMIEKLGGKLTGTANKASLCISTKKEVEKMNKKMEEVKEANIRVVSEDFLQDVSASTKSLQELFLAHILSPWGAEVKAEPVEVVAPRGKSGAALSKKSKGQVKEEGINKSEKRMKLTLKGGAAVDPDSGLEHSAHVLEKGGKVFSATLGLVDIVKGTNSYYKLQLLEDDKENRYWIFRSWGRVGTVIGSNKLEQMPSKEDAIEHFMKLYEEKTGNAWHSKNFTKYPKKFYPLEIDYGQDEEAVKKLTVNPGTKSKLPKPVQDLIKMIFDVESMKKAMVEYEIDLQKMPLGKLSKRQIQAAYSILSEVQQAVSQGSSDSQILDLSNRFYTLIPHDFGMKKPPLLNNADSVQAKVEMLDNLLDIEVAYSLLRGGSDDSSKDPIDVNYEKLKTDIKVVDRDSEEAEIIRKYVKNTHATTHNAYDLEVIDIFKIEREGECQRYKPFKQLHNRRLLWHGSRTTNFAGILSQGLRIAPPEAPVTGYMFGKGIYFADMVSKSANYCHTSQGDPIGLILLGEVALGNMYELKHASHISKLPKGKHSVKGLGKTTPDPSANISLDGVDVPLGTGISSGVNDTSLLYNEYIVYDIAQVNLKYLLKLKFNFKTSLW
# Chain of Poly [ADP-ribose] polymerase 2 (Q9UGN5 whole entry): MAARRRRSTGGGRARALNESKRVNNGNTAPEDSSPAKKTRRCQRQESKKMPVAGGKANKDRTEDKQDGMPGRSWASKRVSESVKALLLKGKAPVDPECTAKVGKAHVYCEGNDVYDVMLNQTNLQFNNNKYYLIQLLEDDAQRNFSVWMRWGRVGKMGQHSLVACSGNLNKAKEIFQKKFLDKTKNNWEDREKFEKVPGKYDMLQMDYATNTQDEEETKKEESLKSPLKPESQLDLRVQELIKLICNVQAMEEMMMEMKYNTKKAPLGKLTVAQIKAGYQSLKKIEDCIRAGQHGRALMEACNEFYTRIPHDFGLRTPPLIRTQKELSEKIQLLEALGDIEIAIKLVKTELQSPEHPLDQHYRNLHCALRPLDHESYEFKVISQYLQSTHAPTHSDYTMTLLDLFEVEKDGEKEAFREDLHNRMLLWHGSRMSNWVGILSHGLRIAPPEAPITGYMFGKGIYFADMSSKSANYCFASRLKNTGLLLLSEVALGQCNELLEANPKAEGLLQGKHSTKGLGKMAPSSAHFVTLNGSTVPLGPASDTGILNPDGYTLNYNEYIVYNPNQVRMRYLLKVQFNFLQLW
compound,measurement,setting,value
CC(C)(C)OC(=O)NC1CCN(C(=O)c2nc3c(C(N)=O)cccc3[nH]2)CC1,pIC50,[1],6.01
NC(=O)c1cccc2[nH]c(C(=O)N3CCC(NC4CCCCC4)CC3)nc12,pIC50,[1],7.15
CCCNC1CCN(C(=O)c2nc3c(C(N)=O)cccc3[nH]2)C1 (stereo not given),PF50,[2],1.54
same,pIC50,[1],7.10
same,Ratio IC50,Homo sapiens,< 10
same,pIC50,[3],7.12
NC(=O)c1cccc2[nH]c(C(=O)NC3CCN(C4CCCCC4)C3)nc12 (stereo not given),pIC50,[4],< 6.00
NC(=O)c1cccc2[nH]c(C(=O)NC3CN4CCC3CC4)nc12 (stereo not given),pIC50,[1],< 7.00
NC(=O)c1cccc2[nH]c(C(=O)NC3CCN(CC(F)(F)F)CC3)nc12,PF50,[2],0.93
same,pIC50,[1],7.47
same,Ratio IC50,Homo sapiens,< 10
same,pIC50,[3],7.00
CC(C)CN1CCC(NC(=O)c2nc3c(C(N)=O)cccc3[nH]2)CC1,pIC50,[1],7.04
CC(C)CCN1CCC(NC(=O)c2nc3c(C(N)=O)cccc3[nH]2)CC1,pIC50,[1],6.95
CC(C)(C)OC(=O)N1CCC(N2CCCC(NC(=O)c3nc4c(C(N)=O)cccc4[nH]3)C2)CC1 (stereo not given),pIC50,[4],6.09
NC(=O)c1cccc2[nH]c(C(=O)NC3CCNCC3)nc12,PF50,[2],1.75
same,pIC50,[1],7.00
same,Ratio IC50,Homo sapiens,< 10
CC[C@H]1CN(C(=O)c2nc3c(C(N)=O)cccc3[nH]2)CCN1C(=O)OC(C)(C)C,pIC50,[1],7.00
NC(=O)c1cccc2[nH]c(C(=O)N3CCC(N)C3)nc12 (stereo not given),PF50,[2],1.98
same,pIC50,[1],7.82
same,Ratio IC50,Homo sapiens,< 10
same,pIC50,[3],7.32
Cn1nnc2c(C(N)=O)ncn2c1=O [TEMOZOLOMIDE],Activity,MX1 [5],1.57 g
same,T/C,MX1 [6],38%
same,inhibition in vivo at 50 mg/kg,"MX1 [6]; Mus musculus, MX1, po, read-out: TGI",62%
same,Activity,Mus musculus,0.02 g
NC(=O)c1cc(F)cc2[nH]c(C(=O)N3CCC(NC4CCCCC4)CC3)nc12,PF50,[2],0.71
same,pIC50,[1],8.12
same,Ratio IC50,Homo sapiens,< 10
same,pIC50,[3],7.47
NC(=O)c1cccc2[nH]c(C(=O)N3CCNCC3)nc12,pIC50,[1],7.38
NC(=O)c1cc(F)cc2[nH]c(C(=O)N3CCC(NC4CCCCC4)C3)nc12 (stereo not given),PF50,[2],1.71
same,pIC50,[1],7.43
same,Ratio IC50,Homo sapiens,< 10
same,pIC50,[3],7.42
NC(=O)c1cccc2[nH]c(C(=O)NC3CCN(C4CCCCC4)CC3)nc12,pIC50,[1],6.51
CC[C@H]1CN(C(=O)c2nc3c(C(N)=O)cccc3[nH]2)CCN1,pIC50,[1],7.72
NC(=O)c1cccc2[nH]c(C(=O)NC3CCCN(C4CCNCC4)C3)nc12 (stereo not given),pIC50,[4],6.10
CC(C)N1CCC(NC(=O)c2nc3c(C(N)=O)cccc3[nH]2)CC1,pIC50,[1],7.19
CCC(CC)N1CCN(C(=O)c2nc3c(C(N)=O)cc(F)cc3[nH]2)CC1=O,pIC50,[1],7.06
CC(C)CN1CCN(C(=O)c2nc3c(C(N)=O)cccc3[nH]2)CC1,pIC50,[1],7.09
CC[C@@H]1CN(C(=O)c2nc3c(C(N)=O)cccc3[nH]2)CCN1,pIC50,[1],< 7.00
CC(C)(C)OC(=O)N1CCC(NC(=O)c2nc3c(C(N)=O)cccc3[nH]2)CC1,pIC50,[1],6.19
NC(=O)c1cccc2[nH]c(C(=O)N3CCC(N)CC3)nc12,PF50,[2],1.99
same,pIC50,[1],7.54
same,Ratio IC50,Homo sapiens,< 10
same,pIC50,[3],7.14
CC(C)CCN1CCCC(NC(=O)c2nc3c(C(N)=O)cccc3[nH]2)C1 (stereo not given),pIC50,[4],6.15
NC(=O)c1cccc2[nH]c(C(=O)NC3CCCN(C4CCCCC4)C3)nc12 (stereo not given),pIC50,[4],6.42
NC(=O)c1cccc2[nH]c(C(=O)N3CCC(NC4CCNCC4)CC3)nc12,pIC50,[1],6.50
NC(=O)c1cc(F)cc2[nH]c(C(=O)N3CCC(N)CC3)nc12,PF50,[2],0.98
same,pIC50,[1],8.56
same,Ratio IC50,Homo sapiens,< 10
same,pIC50,[3],7.62
